From publication PMC3383389 (Molecular and Biochemical Parasitology, 2012)

Legend:
[1] = target: T1, TbMCP-1 (Trypanosoma brucei, UniProt Q386R0); test: inhibition of FA-Ala-Lys hydrolysis after pre-incubation; assay type: biochemical; settings: read-out: % residual activity at 5 μM
T1 sequence (Q386R0 1-503): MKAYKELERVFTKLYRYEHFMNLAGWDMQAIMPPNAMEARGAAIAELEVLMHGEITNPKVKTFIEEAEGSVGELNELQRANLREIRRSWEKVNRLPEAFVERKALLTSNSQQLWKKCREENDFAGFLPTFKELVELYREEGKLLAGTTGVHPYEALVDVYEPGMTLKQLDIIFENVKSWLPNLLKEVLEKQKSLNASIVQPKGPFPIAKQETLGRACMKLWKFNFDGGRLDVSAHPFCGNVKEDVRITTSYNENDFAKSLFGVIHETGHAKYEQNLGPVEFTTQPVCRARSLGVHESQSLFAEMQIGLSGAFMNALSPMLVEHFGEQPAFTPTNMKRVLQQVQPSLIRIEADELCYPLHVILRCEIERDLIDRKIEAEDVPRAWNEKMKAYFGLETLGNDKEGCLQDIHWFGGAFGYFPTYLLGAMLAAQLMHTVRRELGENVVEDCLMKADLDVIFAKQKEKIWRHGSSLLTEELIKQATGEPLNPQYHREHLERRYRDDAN
How it was run: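 GST-fused recombinant TbMCP-1 was expressed in E. coli BL21 Codon Plus (DE3), purified on glutathione-agarose and desalted. The enzyme was pre-incubated with test compound (metal chlorides were tested from 1 µM to 1 mM). Activity was then read continuously at 340 nm with 200 µM furyl-acryloyl-Ala-Lys in 100 mM MOPS, pH 7.3, and reported as % residual activity.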

[2] = target: Trypanosoma brucei M32 metallocarboxypeptidase TbMCP-1, N-terminally GST-tagged recombinant enzyme (Trypanosoma brucei (Lister 427)); test: SEC

Row | Molecule | remaining activity at 5 µM [1] [%] | stoichiometry N [2]
1 | N=C(N)NCCSC(CC(=O)O)C(=O)O (centres unmarked) [GEMSA] | 9.1 ± 1.2 | –
2 | Trypanosoma brucei M32 metallocarboxypeptidase TbMCP-1, N-terminally GST-tagged recombinant enzyme | – | 2
